In ChEMBL document CHEMBL4334465, “SAR Studies on Aromatic Acylhydrazone-Based Inhibitors of Fungal Sphingolipid Synthesis as Next-Generation Antifungal Agents” (J Med Chem, 2019):
In brackets after ≈: the same amount, converted by molar mass.

Tests used:
[1] = system: Cryptococcus neoformans; experiment: Antifungal activity against Cryptococcus neoformans H99 measured after 24 to 72 hrs; assay type: functional; conditions: var grubii H99
Method in brief: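 Modified CLSI broth microdilution with inoculum per M27A3. Compounds were serially diluted 32 to 0.03 μg/mL. Media: C. neoformans in HEPES-buffered YNB without amino acids (pH 7.0, 2% glucose); Candida strains in YNB without ammonium sulfate or amino acids plus 1% asparagine (pH 7.0, 2% glucose); A. fumigatus in RPMI (pH 7.0, 2% glucose).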

[2] = system: Cryptococcus neoformans; experiment: Fungicidal activity against Cryptococcus neoformans H99 measured after 48 hrs by time-kill assay; assay type: functional, var grubii H99
Method in brief: (§1)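 Overnight C. neoformans washed in PBS and resuspended in HEPES-buffered YNB, pH 7.4. 2 × 10⁴ cells exposed to a range of drug concentrations in 10 mL with 0.5% DMSO final, at 37°C, 5% CO₂, shaking at 200 rpm. Aliquots sampled over 96 h, diluted and plated on YPD; CFU counted after 48 h at 30°C.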

[3] = system: A549; experiment: Cytotoxicity against human A549 cells after 24 to 48 hrs by MTT assay; assay type: functional; conditions: read-out: LD50 (the source's name)
Method in brief: (§2)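 A549 and HepG2 kept in DMEM with 10% FBS and 1% pen-strep. At passage 7, seeded at 10⁵ cells/well and allowed to adhere 14 h. Compound added at 0.03–128 μg/mL, untreated wells as controls. Incubation 37°C, 5% CO₂ for 24 or 48 h. MTT (5 mg/mL in PBS) added for 4 h, formazan dissolved in DMSO, OD570.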

[4] = system: HepG2; experiment: Cytotoxicity against human HepG2 cells after 24 to 48 hrs by MTT assay; assay type: functional; conditions: read-out: LD50 (the source's name); method in brief: as §2
[5] = Selectivity index, ratio of LD50 for human A549 cells to MIC80 for Cryptococcus neoformans H99; assay type: toxicity; conditions: read-out: Selectivity Index
Method in brief: (§3)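 SI = LD₅₀/MIC₈₀. Cytotoxicity: A549 or HepG2 cells (DMEM, 10% FBS, passage 7, 10⁵ cells/well) adhered 14 h, then exposed to 0.03–128 μg/mL for 24 or 48 h at 37°C, 5% CO₂; MTT 4 h, formazan dissolved in DMSO, read at 570 nm. MIC₈₀ against C. neoformans from broth microdilution in HEPES-buffered YNB, pH 7.0.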

[6] = Selectivity index, ratio of LD50 for human HepG2 cells to MIC80 for Cryptococcus neoformans H99; assay type: toxicity; conditions: read-out: Selectivity Index; method in brief: as §3
[7] = system: Cryptococcus neoformans; experiment: Fungicidal activity against Cryptococcus neoformans H99 measured after 24 hrs by time-kill assay; assay type: functional, var grubii H99; method in brief: as §1

| SMILES | MIC80 [1] | MFC100 [2] | CC50 [3] | CC50 [4] | selectivity ratio [5] | selectivity ratio [6] | MFC100 [7] |
| --- | --- | --- | --- | --- | --- | --- | --- |
| O=C(N/N=C/c1ccc(Br)cc1O)c1cc(Br)cc(Br)c1 | 1 µg/mL (≈ 2.1 µM) | 1 µg/mL (≈ 2.1 µM) | 4 µg/mL (≈ 8.39 µM) | 16 µg/mL (≈ 33.5 µM) | 4 | 16 |  |
| Cc1ccccc1C(=O)N/N=C/c1cc(C(F)(F)F)ccc1O | 8 µg/mL (≈ 24.8 µM) |  |  |  |  |  |  |
| Cc1ccc(O)c(/C=N/NC(=O)c2cc(Br)cc(Br)c2)c1 | 0.5 µg/mL (≈ 1.21 µM) |  | 32 µg/mL (≈ 77.7 µM) | 16 µg/mL (≈ 38.8 µM) | 64 | 32 | 1 µg/mL (≈ 2.43 µM) |
| Cc1ccc(O)c(/C=N/NC(=O)c2cc(Br)cc(Br)c2O)c1 | 0.25 µg/mL (≈ 0.584 µM) |  | 4 µg/mL (≈ 9.34 µM) | 8 µg/mL (≈ 18.7 µM) | 16 | 32 | 0.25 µg/mL (≈ 0.584 µM) |
| O=C(N/N=C/c1cc(Cl)cc(Cl)c1O)c1cccc(Br)c1Br | 1 µg/mL (≈ 2.14 µM) | 1 µg/mL (≈ 2.14 µM) | 64 µg/mL (≈ 137 µM) | 16 µg/mL (≈ 34.3 µM) | 64 | 16 |  |
| O=C(N/N=C/c1cc(Cl)ccc1O)c1ccc(Br)c(Br)c1 | 0.06 µg/mL (≈ 0.139 µM) | 1 µg/mL (≈ 2.31 µM) | 16 µg/mL (≈ 37 µM) | 32 µg/mL (≈ 74 µM) | 267 | 533 |  |
| O=C(N/N=C/c1cc(Cl)ccc1O)c1cc(Br)ccc1Br | 0.25 µg/mL (≈ 0.578 µM) |  | 59 µg/mL (≈ 136 µM) | 32 µg/mL (≈ 74 µM) | 236 | 128 | 0.25 µg/mL (≈ 0.578 µM) |
| O=C(N/N=C/c1cc(Cl)cc(Cl)c1O)c1cc(Br)ccc1Br | 0.5 µg/mL (≈ 1.07 µM) |  | 32 µg/mL (≈ 68.5 µM) | 32 µg/mL (≈ 68.5 µM) | 64 | 64 | 0.25 µg/mL (≈ 0.535 µM) |
| N#Cc1ccc(O)c(/C=N/NC(=O)c2ccc(Br)cc2Br)c1 | 8 µg/mL (≈ 18.9 µM) |  |  |  |  |  |  |
| O=C(N/N=C/c1cc(Br)cc(Br)c1O)c1ccc(F)cc1 | 0.12 µg/mL (≈ 0.288 µM) |  | 32 µg/mL (≈ 76.9 µM) | 32 µg/mL (≈ 76.9 µM) | 267 | 267 | 0.25 µg/mL (≈ 0.601 µM) |
| Cc1ccc(O)c(/C=N/NC(=O)c2ccc(Br)cc2Br)c1 | 1 µg/mL (≈ 2.43 µM) |  | 32 µg/mL (≈ 77.7 µM) | 16 µg/mL (≈ 38.8 µM) | 32 | 16 | 2 µg/mL (≈ 4.85 µM) |
| O=C(N/N=C/c1cc(Br)ccc1O)c1cccc(C(=O)N/N=C/c2cc(Br)ccc2O)c1 | > 16 µg/mL |  |  |  |  |  |  |
| Cc1ccccc1-c1nnc(-c2cc(Br)ccc2O)o1 | > 16 µg/mL |  |  |  |  |  |  |
